Assay results pooled from the literature.
Protocols differ between the studies behind these lines.
Target: Cannabinoid receptor 2 (CNR2, Homo sapiens, UniProt P34972)
Read-out: ligand displacement
Method: radioligand

SMILES | setting | Ki [nM]
CCCCCc1cc(O)c(C/C=C(\C)CCC=C(C)C)c(O)c1C(=O)O | cell membranes | > 10000
Cc1nonc1Cn1nnc2c(N3CC[C@H](O)C3)nc(C(C)(C)C)nc21 | cell membranes | 11
CCOC(=O)C(CCCOC)NC(=O)c1ccc(C2CC2)c(Cc2ccc(F)cc2)n1 (stereo not drawn) | cell membranes | 17
CC1(C)C(C(=O)c2cn(CCCCCF)c3ccccc23)C1(C)C | cell membranes | 2.13
C=CCC(CC)(NC(=O)c1ccc(C2CC2)c(Cc2ccc(F)cc2)n1)C(=O)OCC (stereo not drawn) | cell membranes | 0.8
CCCc1cc(O)c2c(c1)OC(C)(C)[C@@H]1CCC(C)=C[C@@H]21 | cell membranes | 105
NC(=O)[C@@H]1CC(F)(F)CN1C(=O)c1ccc(N2CC(F)(F)C2)c(OCC2CC2)n1 | cell membranes | 40
CCCCCc1cc2c(c(O)c1C(=O)O)C1C=C(C)CCC1C(C)(C)O2 (stereo not drawn) | cell membranes | 1650
Cc1c(C(=O)Nc2ccc(F)nc2)nc(-c2ccc(Cl)cc2Cl)n1-c1ccc(OS(=O)(=O)CCC(F)(F)F)cc1 | cell membranes | 1.4
CCCCCc1cc(O)c2c(c1)OC(C)(C)[C@@H]1CC[C@](C)(O)[C@@H](O)[C@@H]21 | cell membranes | 2140
CCCS(=O)(=O)Oc1ccc(-n2c(-c3ccc(Cl)cc3Cl)nc(C(=O)NN3CCCCC3)c2C)cc1 | cell membranes | 35
CCOC(=O)C(CC)(CCCSCCOCCOCCOCCNC(=O)OC(C)(C)C)NC(=O)c1ccc(C2CC2)c(Cc2ccc(F)cc2)n1 (stereo not drawn) | cell membranes | 138
CC/C(=C(\c1ccc(O)cc1)c1ccc(OCCN(C)C)cc1)c1ccccc1 | cell membranes | 900
CCOC(=O)[C@](CC)(CCC[S+]([O-])CCOCCOCCNC(=O)OC(C)(C)C)NC(=O)c1ccc(C2CC2)c(Cc2ccc(F)cc2)n1 (stereo partly drawn) | cell membranes | 29
CCCCCn1c2ccccc2c2cc(C(=O)N3CCN(CC(=O)NC(C)(C)C)CC3)ccc21 | – | 2000
